Laboratory results taken from ChEMBL document CHEMBL1142504, “Influence of 6- or 8-substitution on the antiviral activity of 3-arylalkylthiomethylimidazo[1,2-a]pyridine against human cytomegalovirus (CMV) and varicella-zoster virus (VZV): part II” (Bioorg Med Chem, 2008).
Converted amounts (≈) assume the structure as drawn.

Key:
Human alphaherpesvirus 3 [1] = test: Antiviral activity against thymidine kinase deficient Varicella-Zoster virus 07/1 in HEL cells assessed as inhibition of viral cytopathicity; assay type: functional, organism-based; conditions: Human alphaherpesvirus 3, HEL
In short: (§1)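 VZV input was 20 PFU per HEL cell culture. Cultures were incubated with test compound for 5 days at 37 °C under 5% CO2, then fixed and stained. Viral plaque formation was counted against the untreated control to give the EC50.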

Human betaherpesvirus 5 [2] = test: Antiviral activity against human cytomegalovirus AD169 in HEL cells assessed as inhibition of viral cytopathicity; assay type: functional, organism-based; conditions: Human betaherpesvirus 5, AD169, HEL
In short: (§2)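 Confluent HEL cell cultures were inoculated with 100 PFU of HCMV. After 2 h adsorption, residual virus was removed and cells were incubated with varying concentrations of test compound. Viral cytopathicity was scored when it reached completion in the untreated virus-infected controls, and the EC50 was taken from this read-out.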

Human betaherpesvirus 5 [3] = test: Antiviral activity against human cytomegalovirus Davis in HEL cells assessed as inhibition of viral cytopathicity; assay type: functional, organism-based; conditions: Human betaherpesvirus 5, Davis; in short: as §2
[4] = Cytotoxicity against HEL cells assessed as morphological alteration after 3 days; assay type: cell-based; conditions: human
In short: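 HEL cell cultures were examined by microscope. Cytotoxicity was recorded as the minimum cytotoxic concentration (MCC), meaning the lowest compound concentration that caused a detectable alteration of cell morphology.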

[5] = Cytotoxicity against HEL cells assessed as reduction of growth after 3 days; assay type: cell-based; conditions: human
In short: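 HEL cell suspensions were added to wells holding varying concentrations of test compound. Plates were incubated 3 days at 37 °C in a humidified CO2 incubator, and viable cells were counted with a Coulter Counter. CC50 is the concentration that reduced viable cell number by 50%.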

Human alphaherpesvirus 3 [6] = test: Antiviral activity against thymidine kinase expressing Varicella-Zoster virus Oka in HEL cells assessed as inhibition of viral cytopathicity; assay type: functional, organism-based; conditions: Human alphaherpesvirus 3, Oka; in short: as §1

Compound | EC50 (Human alphaherpesvirus 3 [1]) [µg/mL] | EC50 (Human betaherpesvirus 5 [2]) [µg/mL] | EC50 (Human betaherpesvirus 5 [3]) [µg/mL] | MCC at 72 h [4] [µg/mL] | CC50 at 72 h [5] [µg/mL] | EC50 (Human alphaherpesvirus 3 [6]) [µg/mL]
Cc1cc(Sc2ccc(O)cc2)cn2c(CSCCc3ccccc3)cnc12 | > 0.8 | > 0.8 | 0.8 (≈ 1.97 µM) | 4 | 100 (≈ 246 µM) | > 0.8
Cc1cc(N2CCCC2)c2ncc(CSCc3ccccc3)n2c1 | > 4 | 10 (≈ 29.6 µM) | 5.2 (≈ 15.4 µM) | ≥ 20 | 52 (≈ 154 µM) | 17.7 (≈ 52.4 µM)
Cc1cc(Sc2ccc(Cl)cc2)cn2c(CSCCc3ccccc3)cnc12 | > 4 | > 4 | > 4 | 20 | 14 (≈ 32.9 µM) | > 4
Cc1cc(-c2ccc3[nH]ccc3c2)cn2c(CSCCc3ccccc3)cnc12 |  | > 20 | > 4 | ≥ 20 | 26 (≈ 65.4 µM) | 
Cc1cc(-n2ccc3cccnc32)cn2c(CSCCc3ccccc3)cnc12 | > 4 | 2 (≈ 5.02 µM) | 1.4 (≈ 3.51 µM) | 20 | 16 (≈ 40.1 µM) | > 4
Cc1cc(-n2ccc3ccccc32)c2ncc(CSCCc3ccccc3)n2c1 | > 20 | 20 (≈ 50.3 µM) | 10.5 (≈ 26.4 µM) | 100 | > 100 | > 20
Cc1cc(N2CCOCC2)c2ncc(CSCCc3ccccc3)n2c1 | 36.6 (≈ 99.6 µM) | > 4 | 8.2 (≈ 22.3 µM) | > 100 | 49 (≈ 133 µM) | 53.6 (≈ 146 µM)
Cc1cc(-c2ccoc2)c2ncc(CSCCc3ccccc3)n2c1 | > 20 | 1.8 (≈ 5.17 µM) | 1.3 (≈ 3.73 µM) | 100 | 64 (≈ 184 µM) | 20 (≈ 57.4 µM)
Cc1cc(N2CCCC2)cn2c(CSCCc3ccccc3)cnc12 | > 4 | 4 (≈ 11.4 µM) | 2 (≈ 5.69 µM) | 20 | 12 (≈ 34.1 µM) | > 4
Cc1cc(Sc2ccc(N)cc2)cn2c(CSCCc3ccccc3)cnc12 | 2.2 (≈ 5.42 µM) | 1.8 (≈ 4.44 µM) | 1.8 (≈ 4.44 µM) | 20 | 23 (≈ 56.7 µM) | > 4
Cc1cc(N2CCCC2=O)c2ncc(CSCCc3ccccc3)n2c1 | > 4 | > 4 | > 4 | 20 | 25 (≈ 68.4 µM) | > 4
Cc1cc(-c2ccco2)cn2c(CSCCc3ccccc3)cnc12 | > 0.8 | > 0.8 | > 0.8 | > 4 | 40 (≈ 115 µM) | > 4
Cc1cc(-n2ccnc2)c2ncc(CSCCc3ccccc3)n2c1 | > 4 | 3.1 (≈ 8.9 µM) | 2.3 (≈ 6.6 µM) | 20 | 10 (≈ 28.7 µM) | > 4
Cc1cc(C#N)c2ncc(CSCCc3ccccc3)n2c1 | > 4 | 2.2 (≈ 7.16 µM) | 2 (≈ 6.51 µM) | ≥ 20 | > 100 | 16.4 (≈ 53.3 µM)
Nc1ccn(C[C@@H](CO)OCP(=O)(O)O)c(=O)n1 [CIDOFOVIR] |  |  |  | ≥ 100 |  | 
Cc1cc(N2CCCC2=O)cn2c(CSCCc3ccccc3)cnc12 | > 20 | > 20 | > 20 | > 100 | 89 (≈ 244 µM) | > 100
Cc1cc(-n2cccc2)cn2c(CSCCc3ccccc3)cnc12 | > 0.8 | > 0.8 | 1.3 (≈ 3.74 µM) | ≥ 4 | 11 (≈ 31.7 µM) | > 4
Cc1cc(-c2ccoc2)cn2c(CSCCc3ccccc3)cnc12 | > 0.8 | > 0.8 | 0.27 (≈ 0.775 µM) | > 4 | 12 (≈ 34.4 µM) | 2.4 (≈ 6.89 µM)
Nc1nc2c(ncn2COCCO)c(=O)[nH]1 [ACYCLOVIR] | 13 (≈ 57.7 µM) |  |  | > 400 | 137 (≈ 608 µM) | 0.24 (≈ 1.07 µM)

Compound | EC50 (Human alphaherpesvirus 3 [1]) [µg/mL] | EC50 (Human betaherpesvirus 5 [2]) [µg/mL] | EC50 (Human betaherpesvirus 5 [3]) [µg/mL] | MCC at 72 h [4] [µg/mL] | CC50 at 72 h [5] [µg/mL] | EC50 (Human alphaherpesvirus 3 [6]) [µg/mL]
Cc1cc(-n2ccc3ccccc32)cn2c(CSCCc3ccccc3)cnc12 | > 4 | > 4 | 1.8 (≈ 4.53 µM) | > 20 | 18 (≈ 45.3 µM) | > 20
Cc1cc(C#N)cn2c(CSCCc3ccccc3)cnc12 | > 4 | 8.9 (≈ 29 µM) | 8.9 (≈ 29 µM) | 20 | 14 (≈ 45.5 µM) | > 4
Cc1cc(N2CCN(C)CC2)cn2c(CSCCc3ccccc3)cnc12 | > 4 | > 20 | > 4 | 20 | 32 (≈ 84.1 µM) | > 4
Cc1cc(-n2ccnc2)cn2c(CSCCc3ccccc3)cnc12 | 11.4 (≈ 32.7 µM) | 8.9 (≈ 25.5 µM) | 6.8 (≈ 19.5 µM) | 100 | 23 (≈ 66 µM) | 10.7 (≈ 30.7 µM)
Cc1cc(N2CCCC2)c2ncc(CSCCc3ccccc3)n2c1 | > 20 | > 20 | 20 (≈ 56.9 µM) | > 100 | > 100 | 35.7 (≈ 102 µM)
C=Cc1ccc(-c2cc(C)c3ncc(CSCc4ccccc4)n3c2)cc1 |  | > 100 | 30 (≈ 81 µM) | ≥ 100 | 59 (≈ 159 µM) | 
Cc1cc(-n2cccc2)c2ncc(CSCCc3ccccc3)n2c1 | > 20 | 1.8 (≈ 5.18 µM) | 1.8 (≈ 5.18 µM) | 100 | 26 (≈ 74.8 µM) | > 20
Cc1cc(-n2cccc2)c2ncc(CSCc3ccccc3)n2c1 | 1.8 (≈ 5.4 µM) | 6.3 (≈ 18.9 µM) | 2.9 (≈ 8.7 µM) | 100 | 15 (≈ 45 µM) | 2.2 (≈ 6.6 µM)
Cc1cc(-c2ccco2)c2ncc(CSCCc3ccccc3)n2c1 | 7.9 (≈ 22.7 µM) | 2.5 (≈ 7.17 µM) | 2.7 (≈ 7.75 µM) | 100 | 41 (≈ 118 µM) | 6.6 (≈ 18.9 µM)
O=c1[nH]c(=O)n([C@H]2C[C@H](O)[C@@H](CO)O2)cc1/C=C/Br [BRIVUDINE] | > 50 |  |  | 400 | 122 (≈ 366 µM) | 0.0037 (≈ 0.0111 µM)
Cc1cc(Sc2ccc(O)cc2)c2ncc(CSCCc3ccccc3)n2c1 | 2.9 (≈ 7.13 µM) | > 0.8 | 0.8 (≈ 1.97 µM) | > 100 | 79 (≈ 194 µM) | 58 (≈ 143 µM)
Cc1cc(N2CCOCC2)cn2c(CSCCc3ccccc3)cnc12 | > 20 | > 20 | > 20 | 100 | 45 (≈ 122 µM) | > 20
Cc1cc(Sc2ccc(Cl)cc2)c2ncc(CSCCc3ccccc3)n2c1 | > 0.8 | > 0.8 | > 0.8 | 4 | 100 (≈ 235 µM) | > 0.8
Cc1cc(-c2ccsc2)cn2c(CSCc3ccccc3)cnc12 | > 0.8 | > 0.8 | 0.8 (≈ 2.28 µM) | 4 | 9.4 (≈ 26.8 µM) | > 0.8
Cc1cc(-n2ccc3cccnc32)c2ncc(CSCCc3ccccc3)n2c1 | 14 (≈ 35.1 µM) | 4 (≈ 10 µM) | 1.8 (≈ 4.52 µM) | 100 | > 100 | 6.6 (≈ 16.6 µM)
Cc1cc(-c2ccsc2)c2ncc(CSCc3ccccc3)n2c1 | 6.5 (≈ 18.5 µM) | 4 (≈ 11.4 µM) | 2.1 (≈ 5.99 µM) | 100 | 100 (≈ 285 µM) | 7.3 (≈ 20.8 µM)
C=Cc1ccc(-c2cc(C)c3ncc(CSCCc4ccccc4)n3c2)cc1 |  | > 4 | 2.9 (≈ 7.54 µM) | 20 | 14 (≈ 36.4 µM) | 
Cc1cc(-c2ccc(C=O)cc2)cn2c(CSCCc3ccccc3)cnc12 |  | 12.6 (≈ 32.6 µM) | 6 (≈ 15.5 µM) | 100 | 9.4 (≈ 24.3 µM) | 
Cc1cc(-n2cccc2)cn2c(CSCc3ccccc3)cnc12 | 2.1 (≈ 6.3 µM) | 1.6 (≈ 4.8 µM) | 1.3 (≈ 3.9 µM) | 20 | 17 (≈ 51 µM) | > 4
